Test results taken from ChEMBL document CHEMBL4819122, “Novel 4-(piperazin-1-yl)quinolin-2(1H)-one bearing thiazoles with antiproliferative activity through VEGFR-2-TK inhibition” (Bioorg Med Chem, 2021).

Key:
[1] = tested on: Hs-578T; assay: Cytotoxicity against human HS 578T assessed as growth inhibition at 10 uM by NCI protocol relative to control; format: functional; conditions: read-out: GI
Method in brief: (§1)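 Run by NCI as a single-dose screen at 10 μM across the sixty-cell-line panel, which covers nine human tumour tissue types. The read-out is percent growth inhibition of treated cells relative to untreated cells.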

[2] = tested on: Malme-3M; assay: Cytotoxicity against human MALME-3M assessed as growth inhibition at 10 uM by NCI protocol relative to control; format: functional; conditions: read-out: GI; method in brief: as §1
[3] = tested on: U-251; assay: Cytotoxicity against human U251 assessed as growth inhibition at 10 uM by NCI protocol relative to control; format: functional; conditions: read-out: GI
Method in brief: (§2)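 Run by the NCI under its standard protocol: one dose of 10 μM against a sixty-line panel from nine human tumour tissues. Result given as percent growth inhibition of treated cells relative to untreated cells.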

[4] = tested on: UACC-62; assay: Cytotoxicity against human UACC-62 assessed as growth inhibition at 10 uM by NCI protocol relative to control; format: functional; conditions: read-out: GI; method in brief: as §2
[5] = tested on: CAKI-1; assay: Cytotoxicity against human Caki1 assessed as growth inhibition at 10 uM by NCI protocol relative to control; format: functional; conditions: read-out: GI; method in brief: as §1
[6] = tested on: T47D; assay: Cytotoxicity against human T-47D assessed as growth inhibition at 10 uM by NCI protocol relative to control; format: functional; conditions: read-out: GI; method in brief: as §2
[7] = tested on: M14; assay: Cytotoxicity against human M14 assessed as growth inhibition at 10 uM by NCI protocol relative to control; format: functional; conditions: read-out: GI; method in brief: as §1
[8] = tested on: NCI-H322M; assay: Cytotoxicity against human NCI-H322M assessed as growth inhibition at 10 uM by NCI protocol relative to control; format: functional; conditions: read-out: GI; method in brief: as §1
[9] = tested on: RXF 393; assay: Cytotoxicity against human RXF 393 assessed as growth inhibition at 10 uM by NCI protocol relative to control; format: functional; conditions: read-out: GI; method in brief: as §1
[10] = tested on: HCC 2998; assay: Cytotoxicity against human HCC-2998 assessed as growth inhibition at 10 uM by NCI protocol relative to control; format: functional; conditions: read-out: GI; method in brief: as §1
[11] = tested on: MDA-MB-468; assay: Cytotoxicity against human MDA-MB-468 assessed as growth inhibition at 10 uM by NCI protocol relative to control; format: functional; conditions: read-out: GI; method in brief: as §1
[12] = tested on: ACHN; assay: Cytotoxicity against human ACHN assessed as growth inhibition at 10 uM by NCI protocol relative to control; format: functional; conditions: read-out: GI; method in brief: as §1
[13] = tested on: COLO 205; assay: Cytotoxicity against human COLO 205 assessed as growth inhibition at 10 uM by NCI protocol relative to control; format: functional; conditions: read-out: GI; method in brief: as §1
[14] = tested on: SN12C; assay: Cytotoxicity against human SN12C assessed as growth inhibition at 10 uM by NCI protocol relative to control; format: functional; conditions: read-out: GI; method in brief: as §2
[15] = tested on: SNB-19; assay: Cytotoxicity against human SNB-19 assessed as growth inhibition at 10 uM by NCI protocol relative to control; format: functional; conditions: read-out: GI; method in brief: as §2
[16] = tested on: HOP-62; assay: Cytotoxicity against human HOP-62 assessed as growth inhibition at 10 uM by NCI protocol relative to control; format: functional; conditions: read-out: GI; method in brief: as §1
[17] = tested on: T47D; assay: Induction of cell cycle arrest in human T47D cells assessed as increase in accumulation at pre G1 phase after 24 hrs by propidium iodide/Annexin V staining based FACScan flow cytometry(reference value: 2.61%); format: functional
[18] = tested on: T47D; assay: Induction of cell cycle arrest in human T47D cells assessed as increase in accumulation at S phase after 24 hrs by propidium iodide/Annexin V staining based FACScan flow cytometry(reference value: 34.62%); format: functional
[19] = tested on: MCF10; assay: Cytotoxicity against human MCF10 cells assessed as reduction in cell viability after 3 hrs by MTT assay; conditions: MCF10, 3 h
[20] = tested on: T47D; assay: Induction of cell cycle arrest in human T47D cells assessed as increase in accumulation at G0/G1 phase after 24 hrs by propidium iodide/Annexin V staining based FACScan flow cytometry(reference value: 52.59%); format: functional
[21] = tested on: T47D; assay: Induction of apoptosis in human T47D cells assessed as necrotic cells after 24 hrs by Annexin V-FITC/propidium iodide staining based flow cytometric analysis (reference value: 1.74%); format: functional
[22] = tested on: T47D; assay: Induction of apoptosis in human T47D cells assessed as total apoptotic cells after 24 hrs by Annexin V-FITC/propidium iodide staining based flow cytometric analysis (reference value: 2.61 %); format: functional
[23] = tested on: T47D; assay: Induction of apoptosis in human T47D cells assessed as late apoptotic cells after 24 hrs by Annexin V-FITC/propidium iodide staining based flow cytometric analysis (reference value: 0.21 %); format: functional
[24] = tested on: T47D; assay: Induction of apoptosis in human T47D cells assessed as early apoptotic cells after 24 hrs by Annexin V-FITC/propidium iodide staining based flow cytometric analysis (reference value: 0.66 %); format: functional
[25] = tested on: T47D; assay: Induction of cell cycle arrest in human T47D cells assessed as increase in accumulation at G2/M phase after 24 hrs by propidium iodide/Annexin V staining based FACScan flow cytometry(reference value: 12.79%); format: functional

Row | Structure (SMILES) | inhibition of growth at 10 µM [1] [%] | inhibition of growth at 10 µM [2] [%] | inhibition of growth at 10 µM [3] [%] | inhibition of growth at 10 µM [4] [%] | inhibition of growth at 10 µM [5] [%] | inhibition of growth at 10 µM [6] [%] | inhibition of growth at 10 µM [7] [%] | inhibition of growth at 10 µM [8] [%] | inhibition of growth at 10 µM [9] [%] | inhibition of growth at 10 µM [10] [%] | inhibition of growth at 10 µM [11] [%] | inhibition of growth at 10 µM [12] [%] | inhibition of growth at 10 µM [13] [%] | inhibition of growth at 10 µM [14] [%] | inhibition of growth at 10 µM [15] [%] | inhibition of growth at 10 µM [16] [%] | also measured
1 | Cc1ccc(-c2csc(NC(=O)CN3CCN(c4cc(=O)[nH]c5ccc(F)cc45)CC3)n2)cc1 | 41.4 | 43.5 | 44.4 | 33.9 | 52.6 | 74.3 | 27.5 | 18.9 | 27 | 34.1 | 41.5 | 44.1 | 10.7 | 45.1 |  |  | 
2 | O=C(CN1CCN(c2cc(=O)n(-c3ccccc3)c3ccccc23)CC1)Nc1nc(-c2ccccc2)cs1 | 17.1 | 30.3 | 40.8 | 36.1 | 38.6 | 83.4 | 26.6 | 10.6 | 23.1 | 18.2 | 86.7 | 36.2 | 39.9 | 17.9 | 14.8 | 33.5 | 
3 | O=C(CN1CCN(c2cc(=O)[nH]c3ccc(F)cc23)CC1)Nc1nc(-c2ccc(Cl)cc2)cs1 | 33.5 | 43.3 | 37.3 | 32 | 55.5 | 73.2 | 30.6 | 21.3 | 37.6 | 30.9 | 51.4 | 38.5 | 14.5 | 36.2 | 30.8 |  | 
4 | O=C(CN1CCN(c2cc(=O)n(-c3ccccc3)c3ccccc23)CC1)Nc1nc(-c2ccc(Cl)cc2)cs1 |  | 44.9 | 36.2 | 38.5 | 50.4 | 75.7 | 50.2 | 10.9 | 33 |  | 90.4 | 44.9 | 42.7 | 25.9 | 36 | 34.2 | Activity [17]: 25.12%; Activity [18]: 49.36%; IC50 [19]: 64.6 µM; Activity [20]: 45.69%; Activity [21]: 9.85%; Activity [22]: 25.12%; Activity [23]: 11.21%; Activity [24]: 4.06%; Activity [25]: 4.95%
